From ChEMBL document CHEMBL1139333, “Search for new pharmacophores for antimalarial activity. Part I: synthesis and antimalarial activity of new 2-methyl-6-ureido-4-quinolinamides” (Bioorg Med Chem, 2009) come the findings set out here.

Converted amounts (≈) assume the structure as drawn. Some results are limits rather than exact numbers.

Assay [1] is described as follows: Selectivity index, ratio of CC50 for african green monkey (Cercopithecus aethiops) Vero cells to IC50 for Plasmodium falciparum 3D7. The class given is functional.
In assay [2] the test system is Plasmodium yoelii. Description: Antimalarial activity as parasitaemia after 28 days against chloroquine-resistant Plasmodium yoelii N67 infected Swiss mice (Mus musculus) at 50 mg/kg peroral dose over 4 days. The conditions noted are these: route oral. The class given is functional. In a few lines:
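Swiss mice (25 g, either sex, n=5) infected on day 0 with 1 × 10⁶ P. yoelii N67 chloroquine-resistant parasitized cells. Test compounds were given orally as an aqueous suspension at 50 mg/kg from day 0 to 3; vehicle controls were run alongside. Parasitaemia was counted on tail-vein thin smears on days 4, 7, 14, 21 and 28, or until death.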

In assay [3] the test system is Plasmodium yoelii. Description: Antimalarial activity as parasitaemia after 28 days against chloroquine-resistant Plasmodium yoelii N67 infected Swiss mice (Mus musculus) at 50 mg/kg peroral dose over 7 days. Type of assay: functional. The conditions noted are these: route oral.
Another assay has as its system Enterococcus faecalis. Put plainly: Antibacterial activity against Streptococcus faecalis after 24 hrs by NCCLS method. The class given is functional. In outline:
(§1)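 Bacteria grown on nutrient agar at 37 °C for 24 h, then suspended in normal saline with 0.05% Tween 20 at about […] cells/mL (0.5 McFarland). MIC by NCCLS broth microdilution in Mueller Hinton broth with twofold serial dilutions. Compounds were dissolved in DMSO at 1 mg/mL (stock). Growth, drug and blank controls were included.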

The next assay deals with Klebsiella pneumoniae. Put plainly: Antibacterial activity against Klebsiella pneumoniae after 24 hrs by NCCLS method. Type of assay: functional. In outline:
as §1

Another assay deals with Escherichia coli. Description: Antibacterial activity against Escherichia coli after 24 hrs by NCCLS method. Type of assay: functional. In outline: as §1
A further assay relates to Pseudomonas aeruginosa. Put plainly: Antibacterial activity against Pseudomonas aeruginosa after 24 hrs by NCCLS method. Type of assay: functional. In a few lines: as §1
A further assay deals with Staphylococcus aureus. Put plainly: Antibacterial activity against Staphylococcus aureus after 24 hrs by NCCLS method. The class given is functional. In a few lines: as §1
Assay [4] has as its system Plasmodium falciparum. Description: Antimalarial effect as schizonticidal activity against chloroquine-sensitive Plasmodium falciparum 3D7 after 40 hrs. The following applies: 3D7, 40 h.
In assay [5] the test system is Plasmodium falciparum. Description: Antimalarial activity against chloroquine-sensitive Plasmodium falciparum 3D7 infected erythrocytes after 72 hrs by MSF assay. The conditions noted are these: 3D7, 72 h.
Assay [6] deals with Plasmodium yoelii. Description: Antimalarial activity as reduced parasitaemia after 28 days against chloroquine-resistant Plasmodium yoelii N67 infected Swiss mice (Mus musculus) at 50 mg/kg peroral dose over 7 days. The class given is functional. Also noted: scale not given: the % may be the effect or the level left. The conditions noted are these: route oral.
Assay [7] has as its system Plasmodium yoelii nigeriensis. Put plainly: Antimalarial activity at day 28 against Plasmodium yoelii nigeriensis MDR infected Swiss mice (Mus musculus) at 100 mg/kg peroral dose for 7 days. The class given is functional. The following applies: route oral.
Assay [8] relates to Plasmodium yoelii nigeriensis. Description: Antimalarial activity as parasitaemia against Plasmodium yoelii nigeriensis MDR infected Swiss mice (Mus musculus) at 100 mg/kg peroral dose over 4 days. The conditions noted are these: route oral.
Assay [9] deals with Plasmodium yoelii nigeriensis. Description: Antimalarial activity as reduced parasitaemia after 28 days against Plasmodium yoelii nigeriensis MDR infected Swiss mice (Mus musculus) at 100 mg/kg peroral dose over 4 days. The class given is functional. Also noted: scale not given: the % may be the effect or the level left. The conditions noted are these: route oral. In a few lines: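 Swiss mice of either sex (25 g) inoculated on day 0 with 1 × 10⁶ P. yoelii nigeriensis MDR parasitized cells. Groups of five mice received an aqueous suspension orally at 100 mg/kg from day 0 to day 3. Five vehicle-only mice served as controls. Parasitemia was read from tail-vein thin blood smears on days 4, 7, 14, 21 and 28, or until death.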

In assay [10] the test system is Plasmodium yoelii nigeriensis. Description: Antimalarial activity day 28 against Plasmodium yoelii nigeriensis MDR infected Swiss mice (Mus musculus) as reduced parasitaemia at 100 mg/kg peroral dose for 7 days. Type of assay: functional. Also noted: scale not given: the % may be the effect or the level left. The following applies: route oral.

In the case of `Cc1cc(NC(=O)CN2CCN(C)CC2)c2cc(NC(=O)Nc3ccc(Cl)c(C(F)(F)F)c3)ccc2n1`, the “Selectivity Index” value in assay [1] worked out at 53.4. Also, the values for the Activity in the assay on Plasmodium yoelii [2] and in the assay with Plasmodium yoelii [3] were 2.28% and 11%, respectively. In addition, the MIC with Enterococcus faecalis is 3.1 µg/mL (≈ 5.79 µM); with Klebsiella pneumoniae, 1.56 µg/mL (≈ 2.92 µM); with Escherichia coli it was 1.56 µg/mL (≈ 2.92 µM); in the assay with Pseudomonas aeruginosa, 12.5 µg/mL (≈ 23.4 µM); against Staphylococcus aureus, 6.25 µg/mL (≈ 11.7 µM); against Plasmodium falciparum [4], 0.5 µg/mL (≈ 0.935 µM). In addition, the IC50 with Plasmodium falciparum [5] is 0.0182 µg/mL (≈ 0.034 µM).
Regarding `Cc1cc(NC(=O)CN2CCN(C)CC2)c2cc(NC(=O)Nc3ccc(Cl)c(Cl)c3)ccc2n1`, the values for the Activity in the assay with Plasmodium yoelii [2], in the assay with Plasmodium yoelii [3] and with Plasmodium yoelii [6] were 2.55%, 1.5% and 92.9%, respectively. Also, the MIC against Enterococcus faecalis was 1.56 µg/mL (≈ 3.11 µM); in the assay with Escherichia coli, 1.56 µg/mL (≈ 3.11 µM); against Pseudomonas aeruginosa, 6.25 µg/mL (≈ 12.5 µM); in the assay with Staphylococcus aureus, 6.25 µg/mL (≈ 12.5 µM); in the assay with Plasmodium falciparum [4], 0.25 µg/mL (≈ 0.499 µM). This compound had an IC50 with Plasmodium falciparum [5] of 0.0022 µg/mL (≈ 0.00439 µM).
In the case of `Cc1cc(NC(=O)c2cccc(Cl)c2)c2cc(NC(=O)Nc3ccc(Cl)cc3)ccc2n1`, the MIC against Enterococcus faecalis came to 12.5 µg/mL (≈ 26.9 µM); in the assay on Klebsiella pneumoniae, 6.25 µg/mL (≈ 13.4 µM); in the assay with Escherichia coli it was 12.5 µg/mL (≈ 26.9 µM); against Pseudomonas aeruginosa, 1.56 µg/mL (≈ 3.35 µM); with Staphylococcus aureus, 3.12 µg/mL (≈ 6.7 µM); in the assay with Plasmodium falciparum [4] it was 1 µg/mL (≈ 2.15 µM). In the assay with Plasmodium falciparum [5], the IC50 amounted to 0.0144 µg/mL (≈ 0.0309 µM).
Take `Cc1cc(NC(=O)CN2CCN(C)CC2)c2cc(NC(=O)Nc3cccc(Cl)c3)ccc2n1`: the “Selectivity Index” value in [1] came to 549.7. For the same compound, the Activity was found to be 50% in assay [7] and 18.8% in assay [8]. In the assay with Plasmodium falciparum [4], this compound showed an MIC of 0.25 µg/mL (≈ 0.535 µM). Moreover, the IC50 in the assay on Plasmodium falciparum [5] stood at 0.013 µg/mL (≈ 0.0278 µM).
Turning to `Cc1cc(NC(=O)CN2CCN(C)CC2)c2cc(NC(=O)Nc3ccc(C)c(Cl)c3)ccc2n1`, the Activity with Plasmodium yoelii [2] is on record as 1.67%; with Plasmodium yoelii [3] it was 5.15%. Moreover, the MIC against Klebsiella pneumoniae is 12.5 µg/mL (≈ 26 µM); in the assay on Escherichia coli it was 6.25 µg/mL (≈ 13 µM); with Pseudomonas aeruginosa it was greater than 50 µg/mL; against Plasmodium falciparum [4], 0.25 µg/mL (≈ 0.52 µM). This compound also yielded an IC50 in the assay on Plasmodium falciparum [5] of 0.0033 µg/mL (≈ 0.00686 µM).
On to `Cc1cc(NC(=O)c2ccco2)c2cc(NC(=O)Nc3ccc(C)c(Cl)c3)ccc2n1`, for which, in [1], the “Selectivity Index” value is 524.7. Also, the results for the Activity in the assay with Plasmodium yoelii [2] and in the assay with Plasmodium yoelii [3] were 0.61% and 21.1%, respectively. Besides, the minimum inhibitory concentration (MIC) against Plasmodium falciparum [4] was 0.5 µg/mL (≈ 1.15 µM). In the assay on Plasmodium falciparum [5], this compound came in with an IC50 of 0.135 µg/mL (≈ 0.31 µM).
`Cc1cc(NC(=O)c2ccccc2)c2cc(NC(=O)Nc3cc(Cl)cc(Cl)c3)ccc2n1`: the MIC in the assay on Enterococcus faecalis was determined as 0.01 µg/mL (≈ 0.0215 µM); in the assay on Klebsiella pneumoniae it was 0.04 µg/mL (≈ 0.086 µM); against Escherichia coli it was 0.0025 µg/mL (≈ 0.00537 µM); with Pseudomonas aeruginosa, 12.5 µg/mL (≈ 26.9 µM); with Plasmodium falciparum [4], 2 µg/mL (≈ 4.3 µM).
Regarding `Cc1cc(NC(=O)CN2CCCCC2)c2cc(NC(=O)Nc3ccc(Cl)c(C(F)(F)F)c3)ccc2n1`, the “Selectivity Index” value in assay [1] amounted to 76.5. The Activity in assay [7] was 13.83%; in [8], 0.27%. The compound also had an MIC in the assay with Plasmodium falciparum [4] of 0.25 µg/mL (≈ 0.481 µM). In the assay on Plasmodium falciparum [5], inhibition was half-maximal at 0.0358 µg/mL (≈ 0.0689 µM) (IC50).
Take GENTAMICIN: the MIC was 3.12 µg/mL against Enterococcus faecalis, 25 µg/mL against Klebsiella pneumoniae, 6.25 µg/mL with Pseudomonas aeruginosa and 6.25 µg/mL against Staphylococcus aureus.
Turning to `CCN1CCN(CC(=O)Nc2cc(C)nc3ccc(NC(=O)Nc4ccc(Cl)c(Cl)c4)cc23)CC1`, the MIC in the assay with Klebsiella pneumoniae came to 12.5 µg/mL (≈ 24.3 µM); in the assay with Staphylococcus aureus, 6.25 µg/mL (≈ 12.1 µM); against Plasmodium falciparum [4], 0.5 µg/mL (≈ 0.97 µM).
As for `Cc1cc(NC(=O)c2ccco2)c2cc(NC(=O)Nc3cccc(C#N)c3)ccc2n1`, the Activity in assay [7] came out at 1.84%; in assay [9], 100%; in assay [10], 91.29%; in assay [8] it was 0%. Moreover, in the assay on Plasmodium falciparum [4], the MIC came to 0.5 µg/mL (≈ 1.22 µM). In addition, half-maximal inhibition in the assay on Plasmodium falciparum [5] (IC50) was put at 0.0004 µg/mL (≈ 0.000972 µM).
In the case of `Cc1cc(NC(=O)c2ccco2)c2cc(NC(=O)Nc3ccc(Cl)cc3)ccc2n1`, the “Selectivity Index” value in assay [1] was 3909.5. In addition, the Activity in the assay on Plasmodium yoelii [2] stood at 2.95%; with Plasmodium yoelii [3], 13.2%. Moreover, the MIC against Plasmodium falciparum [4] came out at 0.5 µg/mL (≈ 1.19 µM). Moreover, the IC50 with Plasmodium falciparum [5] came to 0.0139 µg/mL (≈ 0.033 µM).
The corresponding values for `Cc1cc(NC(=O)CN2CCN(C)CC2)c2cc(NC(=O)Nc3cccc(C(F)(F)F)c3)ccc2n1` are 2594.9, 2.5%, 21.9%, 0.25 µg/mL (≈ 0.499 µM) and 0.0008 µg/mL (≈ 0.0016 µM).
The like results for `Cc1cc(NC(=O)c2ccccc2Cl)c2cc(NC(=O)Nc3cccc(C#N)c3)ccc2n1` were, in that order, 2401.9, 6.05%, 12.11%, 1 µg/mL (≈ 2.19 µM) and 0.0284 µg/mL (≈ 0.0623 µM).
For `Cc1cc(NC(=O)CN2CCN(C)CC2)c2cc(NC(=O)Nc3cc(Cl)cc(Cl)c3)ccc2n1`, in assay [1], the “Selectivity Index” value is 4404.8. Moreover, the Activity in the assay with Plasmodium yoelii [2] worked out at 4.78%; in the assay on Plasmodium yoelii [3], 15.5%. Further, the MIC against Enterococcus faecalis turned out to be 3.12 µg/mL (≈ 6.23 µM); against Escherichia coli, 1.56 µg/mL (≈ 3.11 µM); against Plasmodium falciparum [4], 0.25 µg/mL (≈ 0.499 µM). In the assay on Plasmodium falciparum [5], this compound returned an IC50 of 0.0004 µg/mL (≈ 0.000798 µM).
In the case of `CCN1CCN(CC(=O)Nc2cc(C)nc3ccc(NC(=O)Nc4cc(Cl)cc(Cl)c4)cc23)CC1`, the MIC in the assay on Klebsiella pneumoniae came to 6.25 µg/mL (≈ 12.1 µM); with Escherichia coli, 12.5 µg/mL (≈ 24.3 µM); against Staphylococcus aureus, 3.12 µg/mL (≈ 6.05 µM); in the assay with Plasmodium falciparum [4], 0.5 µg/mL (≈ 0.97 µM).
For `Cc1cc(NC(=O)CN2CCN(C)CC2)c2cc(NC(=O)Nc3ccc(Br)cc3)ccc2n1`, the MIC came to 6.25 µg/mL (≈ 12.2 µM) against Enterococcus faecalis; 6.25 µg/mL (≈ 12.2 µM) against Klebsiella pneumoniae; 6.25 µg/mL (≈ 12.2 µM) in the assay with Escherichia coli; 1.56 µg/mL (≈ 3.05 µM) in the assay with Pseudomonas aeruginosa; 1 µg/mL (≈ 1.96 µM) with Plasmodium falciparum [4].
